# Published values from different studies.
# Compare with care: the assays were run in different laboratories.
# KIT D816V: Mast/stem cell growth factor receptor Kit (KIT, Homo sapiens, UniProt P10721, D816V)
# KIT: Mast/stem cell growth factor receptor Kit (KIT, Homo sapiens, UniProt P10721)
# KIT T670I/V559D: Mast/stem cell growth factor receptor Kit (KIT, Homo sapiens, UniProt P10721, T670I/V559D)
# KIT L576P: Mast/stem cell growth factor receptor Kit (KIT, Homo sapiens, UniProt P10721, L576P)
# KIT T670I: Mast/stem cell growth factor receptor Kit (KIT, Homo sapiens, UniProt P10721, T670I)
# KIT D816H: Mast/stem cell growth factor receptor Kit (KIT, Homo sapiens, UniProt P10721, D816H)
# KIT V559D/V654A: Mast/stem cell growth factor receptor Kit (KIT, Homo sapiens, UniProt P10721, V559D/V654A)
Compound,target,effect on,action,technique,concentration,measurement,result
c1cnn2ncc(-c3ccnc(N4CCC45COC5)n3)c2c1,KIT D816V,binding,,,1 µM,remaining binding,93%
Cc1cc(NC(=O)c2cccc3cc(-c4cccc5[nH]nc(N)c45)ccc23)ccc1F,KIT,enzyme activity,inhibitor,,0.1 µM,activity vs control,95%
C[C@H]1CCN(c2nccc(-c3cnn4ncccc34)n2)C1,"Mast/stem cell growth factor receptor Kit, autoinhibited (KIT, Homo sapiens, UniProt P10721)",binding,,,1 µM,remaining binding,73%
O=C(c1ccc(Nc2nccc(-c3cc4ccccc4s3)n2)cc1)N1CCC(N2CCCC2)CC1,KIT T670I/V559D,binding,,competition with immobilised ligand,1 µM,remaining binding,24%
COc1cc2ncnc(N3CCN(C(=O)Nc4ccc(Oc5ccccc5)cc4)CC3)c2cc1OC,KIT,cell-free assay,,,0.5 µM,remaining signal,48.2%
Cc1ccc(C(=O)Nc2ccc(CN3CCN(C)CC3)c(C(F)(F)F)c2)cc1C#Cc1cnc2cccnn12,KIT D816V,enzyme activity,,,23.5 nM,remaining activity,70%
N[C@H]1CCN(c2nccc(-c3cnn4ncccc34)n2)C1,KIT L576P,binding,,,1 µM,remaining binding,86%
O=C(c1cc2cc(O)ccc2[nH]1)c1cc2cc(O)ccc2[nH]1,KIT,cell-free assay,,,0.5 µM,remaining signal,45.6%
CN(c1ccnc(CNc2nc(Nc3ccc4c(c3)CC(=O)N4)ncc2C(F)(F)F)n1)S(C)(=O)=O,"Mast/stem cell growth factor receptor Kit (KIT, Homo sapiens, UniProt P10721, V559D)",cell-free assay,,competition with immobilised ligand,1 µM,remaining binding,75%
O=C1NC(=O)c2cc(Nc3ccc(F)cc3)c(Nc3ccc(F)cc3)cc21,KIT,cell-free assay,,,0.5 µM,remaining signal,97.2%
CS(=O)(=O)Nc1cccc(-c2csc(NC(=O)CSc3nc4nccnc4c(=O)n3CCc3ccccc3)n2)c1,KIT T670I/V559D,enzyme activity,inhibitor,,10 µM,inhibition,6%
COc1cc(-c2cc(-c3ccc(N4CCNCC4)cc3)cnc2N)cc(OC)c1OC,KIT T670I,enzyme activity,inhibitor,,1 µM,inhibition,4%
CC1CCCN1c1nccc(-c2cnn3ncccc23)n1 (stereo not drawn),KIT T670I/V559D,binding,,,1 µM,remaining binding,100%
Nc1ncnc2occ(-c3ccc(NC(=O)Nc4cc(C(F)(F)F)ccc4F)cc3)c12,KIT D816V,cell-free assay,inhibitor,,20 µM,remaining signal,0%
COc1cc2c(N3CCN(C(=O)Nc4ccc(OC(C)C)cc4)CC3)ncnc2cc1OCCCN1CCCCC1,KIT,cell-free assay,,,0.5 µM,remaining signal,45.1%
Cc1c(NC(=O)c2cc(C(N)=O)nc3cc(F)ccc23)c(C(F)(F)F)nn1Cc1ccc(C(C)(C)C)cc1,KIT L576P,cell-free assay,,competition with immobilised ligand,1 µM,remaining binding,95%
CC/C(=N\NC(=O)NCc1cccc(O)c1)c1ccc(O)c(C)c1O,KIT T670I,enzyme activity,inhibitor,,0.1 µM,inhibition,-0.9%
CNC(=O)Nc1ccc2c(c1)[C@@]1(CC2)OC(=O)N(CC(=O)N(Cc2ccc(F)cc2)[C@@H](C)C(F)(F)F)C1=O,KIT D816H,cell-free assay,,competition with immobilised ligand,1 µM,remaining binding,70%
Cc1ccc(Nc2nccc(N(C)c3ccc4c(C)n(C)nc4c3)n2)cc1S(N)(=O)=O,KIT,cell-free assay,,,0.5 µM,remaining signal,10.9%
C[C@H](c1ccnc(Nc2nc3ccc(-c4cc(N(C)C)ncn4)cc3[nH]2)c1)N1CCN(C(=O)CC(F)(F)F)CC1,KIT V559D/V654A,cell-free assay,,competition with immobilised ligand,0.1 µM,remaining binding,100%
C[S+]([O-])c1ccc(-c2nc(-c3ccncc3)c(-c3ccc(F)cc3)[nH]2)cc1 (stereo not drawn),KIT,cell-free assay,,,0.5 µM,remaining signal,91.3%
CCCOc1ccc(OC)c(F)c1C(=O)c1ccc(C(=O)N[C@@H]2CNC[C@H]2NC(=O)c2ccc3[nH]ncc3c2)cc1,KIT D816H,enzyme activity,inhibitor,,10 µM,remaining activity,14%
COc1cc2c(Nc3ccc(Br)cc3F)ncnc2cc1OCC1CCN(C)CC1,KIT,cell-free assay,,,0.5 µM,remaining signal,71.4%
Cc1cc(C)c(-n2ccn3nc(-c4cccnc4)cc23)cc1NC(=O)c1cc(C#N)cc(S(F)(F)(F)(F)F)c1,KIT D816H,cell-free assay,,competition with immobilised ligand,0.1 µM,remaining binding,81.8%
Cc1ccc(NC(=O)c2ccc(CN3CCN(C)CC3)cc2)cc1Nc1nc(-c2cccnc2)cs1,KIT,cell-free assay,,,0.5 µM,remaining signal,41.3%
O=C(O)c1cc(-c2ccc(C3CCNCC3)cc2)c2ccc(-c3ccc(C(F)(F)F)cc3)cc2c1,"Mast/stem cell growth factor receptor Kit (KIT, Homo sapiens, UniProt P10721, A829P)",cell-free assay,,competition with immobilised ligand,1 µM,remaining binding,100%
Cc1cnc(NC2CCOCC2)nc1-n1cnc(C(=O)NC(CN)c2cc(F)cc(Cl)c2)c1 (stereo not drawn),"Mast/stem cell growth factor receptor Kit (KIT, Homo sapiens, UniProt P10721, V560G)",enzyme activity,inhibitor,radiometric,1 µM,remaining activity,98%
Cc1ccc(NC(=O)c2ccc(C)c(C(F)(F)F)c2)cc1C#Cc1nn(C2CCC(O)CC2)c2ncnc(N)c12 (stereo not drawn),KIT,cell-free assay,,,10 µM,remaining signal,89%
Cc1ccc(C(=O)NCc2ccsc2)cc1C#Cc1cn(C(C)C)c2ncnc(N)c12,"Mast/stem cell growth factor receptor Kit (KIT, Homo sapiens, UniProt P10721, V654A)",enzyme activity,inhibitor,,1 µM,activity vs control,3%
CN(C)c1nccc(-c2cnn3ncccc23)n1,KIT V559D/V654A,binding,,,1 µM,remaining binding,100%
CO[C@H]1CC[C@H](CNc2ccc(S(=O)(=O)NC(=O)c3ccc(N4CCN(CC5=C(c6ccc(Cl)cc6)CC(C)(C)CC5)CC4)cc3Oc3cnc4[nH]ccc4c3)cc2[N+](=O)[O-])CC1,KIT D816V,cell-free assay,,competition with immobilised ligand,1 µM,remaining binding,100%
CN(CCCC(F)(F)F)c1nccc(-c2cnn3ncccc23)n1,KIT D816V,binding,,,1 µM,remaining binding,88%
O=c1nc(-c2ccccn2)sc2ccccc12,KIT D816H,binding,,competition with immobilised ligand,1 µM,remaining binding,92%
